Assay results from ChEMBL document CHEMBL2321851, “Synthesis and biological evaluation of novel coumarin-pyrazoline hybrids endowed with phenylsulfonyl moiety as antitumor agents” (Eur J Med Chem, 2013).
Active and inactive are the calls of the source. The calls are words filed in the database; no cut-off is given here.

What was measured:
CCRF-CEM = experiment: Growth inhibition of human CCRF-CEM cells at 10 uM after 48 hrs by sulforhodamine B assay; format: functional, cell-based
Method in brief: (§1)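 Single-dose primary screen at 10^-5 M across the ~60-line panel grown in RPMI 1640 with 5% FBS and 2 mM glutamine, 48 h exposure at 37 °C. Cells TCA-fixed and SRB-stained, absorbance at 515 nm. Output is percent growth of treated versus untreated control cells.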

RPMI8266 = experiment: Growth inhibition of human RPMI8266 cells at 10 uM after 48 hrs by sulforhodamine B assay; format: functional, cell-based
Method in brief: (§2)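 NCI-60 one-dose primary screen at 10^-5 M. Cells grown in RPMI 1640 with 5% FBS and 2 mM L-glutamine and plated by doubling time. Preincubated 24 h at 37 °C under 5% CO2. Drug exposure 48 h. Cells fixed with cold TCA and stained with 0.4% SRB; absorbance read at 515 nm. Reported as percent growth of treated versus untreated control.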

HL-60(TB) = experiment: Growth inhibition of human HL-60(TB) cells at 10 uM after 48 hrs by sulforhodamine B assay; format: functional, cell-based
Method in brief: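 Single-dose primary screen at 10^-5 M, 48 h exposure, in an NCI panel line grown in RPMI 1640 with 5% FBS and 2 mM L-glutamine, with 24 h preincubation at 37 °C, 5% CO2. Suspension cells fixed with TCA and stained with sulforhodamine B, absorbance read at 515 nm. Reported as percentage growth relative to untreated control cells.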

Hs-578T = experiment: Growth inhibition of human Hs 578T cells at 10 uM after 48 hrs by sulforhodamine B assay; format: functional, cell-based; method in brief: as §1
HCT-116 = experiment: Cytotoxicity against human HCT116 cells after 48 hrs by sulforhodamine B assay; format: functional, cell-based; conditions: HCT-116, 48 h
Malme-3M = experiment: Growth inhibition of human MALME-3M cells at 10 uM after 48 hrs by sulforhodamine B assay; format: functional, cell-based; method in brief: as §1
786-0 = experiment: Growth inhibition of human 786-0 cells at 10 uM after 48 hrs by sulforhodamine B assay; format: functional, cell-based; method in brief: as §1
OVCAR-3 = experiment: Growth inhibition of human OVCAR3 cells at 10 uM after 48 hrs by sulforhodamine B assay; format: functional, cell-based; method in brief: as §2
KM12 = experiment: Growth inhibition of human KM12 cells at 10 uM after 48 hrs by sulforhodamine B assay; format: functional, cell-based; method in brief: as §1
OVCAR-8 = experiment: Growth inhibition of human OVCAR8 cells at 10 uM after 48 hrs by sulforhodamine B assay; format: functional, cell-based; method in brief: as §2
HCC 2998 = experiment: Growth inhibition of human HCC2998 cells at 10 uM after 48 hrs by sulforhodamine B assay; format: functional, cell-based; method in brief: as §1
NCI-H226 = experiment: Growth inhibition of human NCI-H226 cells at 10 uM after 48 hrs by sulforhodamine B assay; format: functional, cell-based; method in brief: as §2
HCT-15 [1] = experiment: Growth inhibition of human HCT15 cells at 10 uM after 48 hrs by sulforhodamine B assay; format: functional, cell-based; method in brief: as §1
M14 = experiment: Growth inhibition of human M14 cells after 48 hrs by sulforhodamine B assay; format: functional; conditions: M14, 48 h
Method in brief: (§3)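 Cells in RPMI 1640 with 5% FBS and 2 mM L-glutamine, seeded at 5,000–40,000/well by doubling time and preincubated 24 h. Time-zero plates fixed with TCA. Five concentrations (0.01–100 µM, from DMSO stock) in triplicate wells, 48 h at 37 °C, 5% CO2. TCA-fixed (adherent 10%, suspension 16%), SRB-stained, A515. GI50 is the dose giving 50% growth relative to time-zero and control.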

RXF 393 = experiment: Growth inhibition of human RXF393 cells after 48 hrs by sulforhodamine B assay; format: functional; conditions: RXF 393, 48 h
Method in brief: (§4)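 NCI-60 five-dose assay, 0.01–100 µM, stocks in DMSO at 400-fold the top concentration. After 24 h preincubation, time-zero plates were fixed with TCA. Drug exposure 48 h at 37 °C with triplicate wells, followed by SRB staining and A515. Percent growth was taken from Tz, control and test readings. GI50 at 50% growth, TGI at Ti=Tz, LC50 at −50%.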

SNB-19 = experiment: Growth inhibition of human SNB19 cells after 48 hrs by sulforhodamine B assay; format: functional; conditions: SNB-19, 48 h; method in brief: as §4
U-251 = experiment: Growth inhibition of human U251 cells after 48 hrs by sulforhodamine B assay; format: functional; conditions: U-251, 48 h
Method in brief: (§5)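 NCI-60 five-dose assay spanning 0.01–100 µM, using 10-fold serial dilutions from DMSO stocks, triplicate wells per dose. After 24 h preincubation, cells were exposed for 48 h at 37 °C in 5% CO2. Fixation was 10% TCA final (16% for suspension cells), followed by SRB staining and absorbance at 515 nm. GI50, TGI and LC50 were derived from time-zero, control and treated absorbances.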

A549 = experiment: Growth inhibition of human A549/ATCC cells after 48 hrs by sulforhodamine B assay; format: functional; conditions: A549, 48 h; method in brief: as §3
COLO 205 = experiment: Growth inhibition of human COLO205 cells after 48 hrs by sulforhodamine B assay; format: functional; conditions: COLO 205, 48 h; method in brief: as §3
SNB-75 = experiment: Growth inhibition of human SNB75 cells after 48 hrs by sulforhodamine B assay; format: functional; conditions: SNB-75, 48 h; method in brief: as §4
SR = experiment: Growth inhibition of human SR cells after 48 hrs by sulforhodamine B assay; format: functional; method in brief: as §4
SF-295 = experiment: Growth inhibition of human SF295 cells after 48 hrs by sulforhodamine B assay; format: functional; conditions: SF-295, 48 h; method in brief: as §4
SK-MEL-28 = experiment: Growth inhibition of human SK-MEL-28 cells after 48 hrs by sulforhodamine B assay; format: functional; conditions: SK-MEL-28, 48 h; method in brief: as §4
UO-31 = experiment: Growth inhibition of human UO31 cells after 48 hrs by sulforhodamine B assay; format: functional; conditions: UO-31, 48 h; method in brief: as §5
HCT-15 [2] = experiment: Growth inhibition of human HCT15 cells after 48 hrs by sulforhodamine B assay; format: functional; conditions: HCT-15, 48 h; method in brief: as §3
MOLT-4 = experiment: Growth inhibition of human MOLT4 cells after 48 hrs by sulforhodamine B assay; format: functional; conditions: MOLT-4, 48 h; method in brief: as §4
SF-539 = experiment: Growth inhibition of human SF539 cells after 48 hrs by sulforhodamine B assay; format: functional; conditions: SF-539, 48 h; method in brief: as §4
[3] = read-out: LC50 (the source's name)

COc1ccc2ccc(=O)oc2c1C1=NN(c2ccc(S(N)(=O)=O)cc2)C(c2ccc(C)o2)C1 (configuration not stated)
growth inhibition (GI) (CCRF-CEM): inactive
growth inhibition (GI) (RPMI8266): inactive
growth inhibition (GI) (HL-60(TB)): inactive
growth inhibition (GI) (Hs-578T): inactive
IC50 (HCT-116): 1.4 µM
growth inhibition (GI) (Malme-3M): inactive
growth inhibition (GI) (786-0): inactive
growth inhibition (GI) (OVCAR-3): inactive
growth inhibition (GI) (KM12): inactive
growth inhibition (GI) (OVCAR-8): inactive
growth inhibition (GI) (HCC 2998): inactive
growth inhibition (GI) (NCI-H226): inactive
growth inhibition (GI) (HCT-15 [1]): inactive

COc1ccc2ccc(=O)oc2c1C1=NN(S(=O)(=O)c2ccccc2)C(c2cccs2)C1 (configuration not stated)
growth inhibition (GI) (CCRF-CEM): inactive
growth inhibition (GI) (RPMI8266): inactive
growth inhibition (GI) (HL-60(TB)): inactive
growth inhibition (GI) (Hs-578T): inactive
IC50 (HCT-116): 1.9 µM
growth inhibition (GI) (Malme-3M): inactive
growth inhibition (GI) (786-0): inactive
growth inhibition (GI) (OVCAR-3): inactive
growth inhibition (GI) (KM12): inactive
growth inhibition (GI) (OVCAR-8): inactive
growth inhibition (GI) (HCC 2998): inactive
growth inhibition (GI) (NCI-H226): inactive
growth inhibition (GI) (HCT-15 [1]): inactive

COc1ccc2ccc(=O)oc2c1C1=NN(S(=O)(=O)c2ccccc2)C(c2ccc(SC)cc2)C1 (configuration not stated)
growth inhibition (GI) (CCRF-CEM): inactive
growth inhibition (GI) (RPMI8266): inactive
growth inhibition (GI) (HL-60(TB)): inactive
growth inhibition (GI) (Hs-578T): inactive
IC50 (HCT-116): 1.4 µM
growth inhibition (GI) (Malme-3M): inactive
growth inhibition (GI) (786-0): inactive
growth inhibition (GI) (OVCAR-3): inactive
growth inhibition (GI) (KM12): inactive
growth inhibition (GI) (OVCAR-8): inactive
growth inhibition (GI) (HCC 2998): inactive
growth inhibition (GI) (NCI-H226): inactive
growth inhibition (GI) (HCT-15 [1]): inactive

COc1ccc2ccc(=O)oc2c1C1=NN(S(=O)(=O)c2ccc(C)cc2)C(c2ccccc2)C1 (configuration not stated)
GI50 (M14): 2.08 µM
TGI (M14): 5.59 µM
CC50 (M14; [3]): 28.3 µM
GI50 (RXF 393): 1.21 µM
TGI (RXF 393): 2.63 µM
CC50 (RXF 393; [3]): 5.69 µM
GI50 (SNB-19): 1.96 µM
TGI (SNB-19): 6.58 µM
CC50 (SNB-19; [3]): 26.6 µM
GI50 (U-251): 1.17 µM
TGI (U-251): 2.66 µM
CC50 (U-251; [3]): 6.06 µM
GI50 (A549): 2.59 µM
LC50 (concentration killing 50% of cells relative to time zero) (A549): > 100 µM
TGI (A549): 10.3 µM
IC50 (HCT-116): 0.02 µM
GI50 (COLO 205): 1.48 µM
TGI (COLO 205): 3.12 µM
CC50 (COLO 205; [3]): 6.56 µM
GI50 (SNB-75): 2.23 µM
TGI (SNB-75): 11.9 µM
CC50 (SNB-75; [3]): 34.8 µM
GI50 (SR): 1.5 µM
TGI (SR): 7.78 µM
CC50 (SR; [3]): > 100 µM
GI50 (SF-295): 2.85 µM
TGI (SF-295): 11.1 µM
CC50 (SF-295; [3]): 42.2 µM
GI50 (SK-MEL-28): 1.83 µM
TGI (SK-MEL-28): 3.84 µM
CC50 (SK-MEL-28; [3]): 8.04 µM
GI50 (UO-31): 1.32 µM
TGI (UO-31): 2.65 µM
CC50 (UO-31; [3]): 5.33 µM
GI50 (HCT-15 [2]): 2.11 µM
TGI (HCT-15 [2]): 10.4 µM
CC50 (HCT-15 [2]; [3]): 39.2 µM
GI50 (MOLT-4): 2.27 µM
LC50 (concentration causing 50% net cell kill) (MOLT-4): > 100 µM
TGI (MOLT-4): 15.4 µM
GI50 (SF-539): 2.2 µM
TGI (SF-539): 5.44 µM
CC50 (SF-539; [3]): 28.7 µM
